Experimental data published in ChEMBL document CHEMBL1641462, “Synthesis and in vivo evaluation of ¹⁸F-fluoroethyl GF120918 and XR9576 as positron emission tomography probes for assessing the function of drug efflux transporters” (Bioorg Med Chem, 2011).

Assays:
Brain [1] = assay: Biodistribution in FVB mouse brain assessed per gram of tissue at 1 to 4.8 MBq, iv after 5 mins; type: ADME, organism-based; details: in vivo
How it was run: (§1)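 Male FVB mice (8–10 weeks, 25–29 g) received tracer iv (1.0–4.8 MBq, 7.1–34 pmol). Killed by cervical dislocation at 5, 15, 30, 60 or 90 min. Blood taken by heart puncture; tissues dissected, weighed and gamma-counted. Activity decay-corrected to injection time and given as %ID/g; mean ± SD, n = 4 per time point.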

Heart [2] = assay: Biodistribution in FVB mouse heart assessed per gram of tissue at 1 to 4.8 MBq, iv after 15 mins; type: ADME, organism-based; details: in vivo, 0.25 h; how it was run: as §1
Liver [3] = assay: Biodistribution in FVB mouse liver assessed per gram of tissue at 1 to 4.8 MBq, iv after 30 mins; type: ADME, organism-based; details: in vivo, 0.5 h; how it was run: as §1
Liver [4] = assay: Biodistribution in FVB mouse liver assessed per gram of tissue at 1 to 4.8 MBq, iv after 60 mins; type: ADME, organism-based; details: in vivo, 1 h; how it was run: as §1
Bone [5] = assay: Biodistribution in FVB mouse bone assessed per gram of tissue at 1 to 4.8 MBq, iv after 15 mins; type: ADME, organism-based, Bone element; details: in vivo, 0.25 h; how it was run: as §1
Brain [6] = assay: Ratio of AUC (0 to 60 mins) in wild type mouse brain to AUC (0 to 60 mins) in wild type mouse brain at 2.8 to 5.6 MBq, iv co-administered with GF120918; type: ADME, organism-based; details: in vivo
[7] = Biodistribution in FVB mouse small intestine assessed per gram of tissue at 1 to 4.8 MBq, iv after 15 mins; type: ADME, organism-based; details: in vivo, 0.25 h
How it was run: (§2)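 Male FVB mice (8–10 weeks, 25–29 g) given tracer 1.0–4.8 MBq/7.1–34 pmol iv; killed by cervical dislocation at set times (n = 4 per group). Blood by heart puncture; tissues dissected, weighed and gamma counted. Radioactivity decay-corrected to injection time, expressed as %ID/g, mean ± SD.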

Lung [8] = assay: Biodistribution in FVB mouse lung assessed per gram of tissue at 1 to 4.8 MBq, iv after 90 mins; type: ADME, organism-based; details: in vivo, 1.5 h; how it was run: as §1
Bone [9] = assay: Biodistribution in FVB mouse bone assessed per gram of tissue at 1 to 4.8 MBq, iv after 60 mins; type: ADME, organism-based, Bone element; details: in vivo, 1 h; how it was run: as §1
Brain [10] = assay: AUC (0 to 60 mins) in wild type mouse brain at 2.8 to 5.6 MBq, iv; type: ADME, organism-based; details: in vivo
How it was run: (§3)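 Small-animal PET in male wild-type and knockout mice under isoflurane (1.0–1.5%), prone on the scanner bed. Tracer (2.8–5.6 MBq, 20–40 pmol) given iv, with or without co-injected GF120918 at 5 mg/kg. Dynamic 60-min list-mode scan. Decay-corrected SUV read from ROIs on brain, and on the ventricular cavity for blood. AUC taken over 0–60 min in SUV·min; n = 4 per group.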

Muscle tissue [11] = assay: Biodistribution in FVB mouse muscle assessed per gram of tissue at 1 to 4.8 MBq, iv after 90 mins; type: ADME, organism-based; details: in vivo, 1.5 h; how it was run: as §1
Brain [12] = assay: AUC (0 to 60 mins) in wild type mouse brain at 2.8 to 5.6 MBq, iv co-administered with GF120918; type: ADME, organism-based; details: in vivo; how it was run: as §3
Blood [13] = assay: AUC (0 to 60 mins) in BCRP knockout mouse blood at 2.8 to 5.6 MBq, iv; type: ADME, tissue-based; how it was run: as §3
Kidney [14] = assay: Biodistribution in FVB mouse kidney assessed per gram of tissue at 1 to 4.8 MBq, iv after 90 mins; type: ADME, organism-based; details: in vivo, 1.5 h; how it was run: as §1
Brain [15] = assay: Biodistribution in FVB mouse brain assessed per gram of tissue at 1 to 4.8 MBq, iv after 60 mins; type: ADME, organism-based; details: in vivo, 1 h; how it was run: as §1
Blood [16] = assay: Biodistribution in FVB mouse blood assessed per gram of tissue at 1 to 4.8 MBq, iv after 30 mins; type: ADME, organism-based; details: in vivo, 0.5 h; how it was run: as §1
Lung [17] = assay: Biodistribution in FVB mouse lung assessed per gram of tissue at 1 to 4.8 MBq, iv after 30 mins; type: ADME, organism-based; details: in vivo, 0.5 h; how it was run: as §1
Brain [18] = assay: AUC (0 to 60 mins) in P-gp knockout mouse brain at 2.8 to 5.6 MBq, iv; type: ADME, organism-based; details: in vivo; how it was run: as §3
Lung [19] = assay: Biodistribution in FVB mouse lung assessed per gram of tissue at 1 to 4.8 MBq, iv after 15 mins; type: ADME, organism-based; details: in vivo, 0.25 h; how it was run: as §1
Brain [20] = assay: Biodistribution in BCRP knockout mouse brain at 3.3 to 4.9 MBq, iv after up to 60 mins; type: ADME, organism-based; details: in vivo, 1 h
Blood [21] = assay: AUC (0 to 60 mins) in P-gp knockout mouse blood at 2.8 to 5.6 MBq, iv; type: ADME, tissue-based; how it was run: as §3
Pancreas = assay: Biodistribution in FVB mouse pancreas assessed per gram of tissue at 1 to 4.8 MBq, iv after 60 mins; type: ADME, organism-based; details: in vivo, 1 h; how it was run: as §2
[22] = Fold increase in brain-to-blood ratio of drug level in FVB mouse at 1 to 4.8 MBq, iv co-administered with 5 mg/kg, iv of GF120918; details: brain and blood, with GF120918, 5 mg/kg iv
Liver [23] = assay: Biodistribution in FVB mouse liver assessed per gram of tissue at 1 to 4.8 MBq, iv after 5 mins; type: ADME, organism-based; details: in vivo; how it was run: as §1
Muscle tissue [24] = assay: Biodistribution in FVB mouse muscle assessed per gram of tissue at 1 to 4.8 MBq, iv after 60 mins; type: ADME, organism-based; details: in vivo, 1 h; how it was run: as §1
Spleen [25] = assay: Biodistribution in FVB mouse spleen assessed per gram of tissue at 1 to 4.8 MBq, iv after 60 mins; type: ADME, organism-based; details: in vivo, 1 h; how it was run: as §2
Spleen [26] = assay: Biodistribution in FVB mouse spleen assessed per gram of tissue at 1 to 4.8 MBq, iv after 5 mins; type: ADME, organism-based; details: in vivo; how it was run: as §2
[27] = Biodistribution in FVB mouse small intestine assessed per gram of tissue at 1 to 4.8 MBq, iv after 90 mins; type: ADME, organism-based; details: in vivo, 1.5 h; how it was run: as §2
Brain [28] = assay: Biodistribution in P-gp knockout mouse brain at 3.3 to 4.9 MBq, iv after up to 60 mins; type: ADME, organism-based; details: in vivo, 1 h
Brain [29] = assay: Biodistribution in FVB mouse brain assessed per gram of tissue at 1 to 4.8 MBq, iv after 90 mins; type: ADME, organism-based; details: in vivo, 1.5 h; how it was run: as §1
Brain [30] = assay: Ratio of AUC (0 to 60 mins) in P-gp/BCRP knockout mouse brain to AUC (0 to 60 mins) in wild type mouse brain at 2.8 to 5.6 MBq, iv; type: ADME, organism-based; details: in vivo
Brain [31] = assay: Biodistribution in P-gp/BCRP knockout mouse brain at 3.3 to 4.9 MBq, iv after up to 60 mins; type: ADME, organism-based; details: in vivo, 1 h
Blood [32] = assay: Biodistribution in FVB mouse blood assessed per gram of tissue at 1 to 4.8 MBq, iv after 60 mins; type: ADME, organism-based; details: in vivo, 1 h; how it was run: as §1
Heart [33] = assay: Biodistribution in FVB mouse heart assessed per gram of tissue at 1 to 4.8 MBq, iv after 5 mins; type: ADME, organism-based; details: in vivo; how it was run: as §1
Blood [34] = assay: Biodistribution in FVB mouse blood assessed per gram of tissue at 1 to 4.8 MBq, iv after 90 mins; type: ADME, organism-based; details: in vivo, 1.5 h; how it was run: as §1
Kidney [35] = assay: Biodistribution in FVB mouse kidney assessed per gram of tissue at 1 to 4.8 MBq, iv after 30 mins; type: ADME, organism-based; details: in vivo, 0.5 h; how it was run: as §1
Muscle tissue [36] = assay: Biodistribution in FVB mouse muscle assessed per gram of tissue at 1 to 4.8 MBq, iv after 15 mins; type: ADME, organism-based; details: in vivo, 0.25 h; how it was run: as §1
Brain [37] = assay: Ratio of AUC (0 to 60 mins) in P-gp knockout mouse brain to AUC (0 to 60 mins) in wild type mouse brain at 2.8 to 5.6 MBq, iv; type: ADME, organism-based; details: in vivo
Liver [38] = assay: Biodistribution in FVB mouse liver assessed per gram of tissue at 1 to 4.8 MBq, iv after 15 mins; type: ADME, organism-based; details: in vivo, 0.25 h; how it was run: as §1

Row | SMILES | Drug uptake (Brain [1]) | Drug uptake (Heart [2]) | Drug uptake (Liver [3]) | Drug uptake (Liver [4]) | Drug uptake (Bone [5]) | Ratio AUC (Brain [6]) | Drug uptake [7] | Drug uptake (Lung [8]) | Drug uptake (Bone [9]) | SUV (Brain [10]) | Drug uptake (Muscle tissue [11]) | AUC (Brain [12]) | AUC (Blood [13]) | Drug uptake (Kidney [14]) | Drug uptake (Brain [15]) | Drug uptake (Blood [16]) | Drug uptake (Lung [17]) | SUV (Brain [18]) | Drug uptake (Lung [19]) | Activity (Brain [20]) | also measured
1 | COc1cc(NC(=O)c2cnc3ccccc3c2)c(C(=O)Nc2ccc(CCN3CCc4cc(OC)c(OCC[18F])cc4C3)cc2)cc1OC | 0.13 % ID/g | 3.49 % ID/g | 23.23 % ID/g | 25.4 % ID/g | 1.85 % ID/g | 7.1 | 9.42 % ID/g | 15.76 % ID/g | 1.62 % ID/g | 4 | 0.68 % ID/g | 28.1 SUV·min | 42.2 SUV·min | 10.17 % ID/g | 0.1 % ID/g | 0.63 % ID/g | 17.89 % ID/g | 9.1 | 20.55 % ID/g | Active | AUC (Blood [21]): 45 SUV·min; Drug uptake (Pancreas): 12.45 % ID/g; Fold increase [22]: 10; Drug uptake (Liver [23]): 29.33 % ID/g; Drug uptake (Muscle tissue [24]): 0.92 % ID/g; Drug uptake (Spleen [25]): 7.18 % ID/g; Drug uptake (Spleen [26]): 5.12 % ID/g; Drug uptake [27]: 24.45 % ID/g; Activity (Brain [28]): Active; Drug uptake (Brain [29]): 0.1 % ID/g; Ratio AUC (Brain [30]): 8.3; Activity (Brain [31]): Active; Drug uptake (Blood [32]): 0.61 % ID/g; Drug uptake (Heart [33]): 7.44 % ID/g; Drug uptake (Blood [34]): 0.57 % ID/g; Drug uptake (Kidney [35]): 11.34 % ID/g; Drug uptake (Muscle tissue [36]): 1.61 % ID/g; Ratio AUC (Brain [37]): 2.3; Drug uptake (Liver [38]): 31.06 % ID/g
2 | COc1cc2c(cc1OC)CN(CCc1ccc(NC(=O)c3cccc4c(=O)c5cccc(OCC[18F])c5[nH]c34)cc1)CC2 | 0.18 % ID/g | 2.43 % ID/g | 5.35 % ID/g | 11.6 % ID/g | 1.66 % ID/g | 6.9 | 7.09 % ID/g | 4.09 % ID/g | 1.43 % ID/g | 4.4 | 0.38 % ID/g | 30.2 SUV·min | 25.3 SUV·min | 19.98 % ID/g | 0.17 % ID/g | 0.65 % ID/g | 7.21 % ID/g | 10.6 | 13.32 % ID/g | Active | AUC (Blood [21]): 23.5 SUV·min; Drug uptake (Pancreas): 15.14 % ID/g; Fold increase [22]: 10; Drug uptake (Liver [23]): 4.88 % ID/g; Drug uptake (Muscle tissue [24]): 0.53 % ID/g; Drug uptake (Spleen [25]): 5.74 % ID/g; Drug uptake (Spleen [26]): 4.76 % ID/g; Drug uptake [27]: 17.15 % ID/g; Activity (Brain [28]): Active; Drug uptake (Brain [29]): 0.13 % ID/g; Ratio AUC (Brain [30]): 9; Activity (Brain [31]): Active; Drug uptake (Blood [32]): 0.4 % ID/g; Drug uptake (Heart [33]): 6.65 % ID/g; Drug uptake (Blood [34]): 0.36 % ID/g; Drug uptake (Kidney [35]): 19.45 % ID/g; Drug uptake (Muscle tissue [36]): 1.18 % ID/g; Ratio AUC (Brain [37]): 2.4; Drug uptake (Liver [38]): 5.99 % ID/g
